From ChEMBL document CHEMBL4145654, “Structure-Based Discovery of CF53 as a Potent and Orally Bioavailable Bromodomain and Extra-Terminal (BET) Bromodomain Inhibitor” (J Med Chem, 2018)

Columns and labels:
Homo sapiens [1] = species: Homo sapiens; test: Selectivity index, ratio of Kd for human CECR2 (P423 to D543 residues) to Kd for human BRD2 bromodomain 2 (E348 to D455 residues)
[2] = biological target: Transcription initiation factor TFIID subunit 1-like (Homo sapiens, UniProt Q8IZX4); test: Binding affinity to human TAF1L bromodomain 2 (Q1523 to D1654 residues) expressed in bacterial expression system by BROMOScan assay
[3] = biological target: Bromodomain testis-specific protein (Homo sapiens, UniProt Q58F21); test: Binding affinity to human BRDT bromodomain 1 (N21 to E137 residues) expressed in bacterial expression system by BROMOscan assay
[4] = biological target: Bromodomain-containing protein 8 (Homo sapiens, UniProt Q9H0E9); test: Inhibition of BRD8 bromodomain 2 (unknown origin) by BROMOScan assay
[5] = biological target: SWI/SNF-related matrix-associated actin-dependent regulator of chromatin subfamily A member 4 (Homo sapiens, UniProt P51532); test: Binding affinity to human SMARCA4 (A1448 to S1575 residues) expressed in bacterial expression system by BROMOScan assay
Chain of SWI/SNF-related matrix-associated actin-dependent regulator of chromatin subfamily A member 4 (P51532 whole entry, the tested form may be a part): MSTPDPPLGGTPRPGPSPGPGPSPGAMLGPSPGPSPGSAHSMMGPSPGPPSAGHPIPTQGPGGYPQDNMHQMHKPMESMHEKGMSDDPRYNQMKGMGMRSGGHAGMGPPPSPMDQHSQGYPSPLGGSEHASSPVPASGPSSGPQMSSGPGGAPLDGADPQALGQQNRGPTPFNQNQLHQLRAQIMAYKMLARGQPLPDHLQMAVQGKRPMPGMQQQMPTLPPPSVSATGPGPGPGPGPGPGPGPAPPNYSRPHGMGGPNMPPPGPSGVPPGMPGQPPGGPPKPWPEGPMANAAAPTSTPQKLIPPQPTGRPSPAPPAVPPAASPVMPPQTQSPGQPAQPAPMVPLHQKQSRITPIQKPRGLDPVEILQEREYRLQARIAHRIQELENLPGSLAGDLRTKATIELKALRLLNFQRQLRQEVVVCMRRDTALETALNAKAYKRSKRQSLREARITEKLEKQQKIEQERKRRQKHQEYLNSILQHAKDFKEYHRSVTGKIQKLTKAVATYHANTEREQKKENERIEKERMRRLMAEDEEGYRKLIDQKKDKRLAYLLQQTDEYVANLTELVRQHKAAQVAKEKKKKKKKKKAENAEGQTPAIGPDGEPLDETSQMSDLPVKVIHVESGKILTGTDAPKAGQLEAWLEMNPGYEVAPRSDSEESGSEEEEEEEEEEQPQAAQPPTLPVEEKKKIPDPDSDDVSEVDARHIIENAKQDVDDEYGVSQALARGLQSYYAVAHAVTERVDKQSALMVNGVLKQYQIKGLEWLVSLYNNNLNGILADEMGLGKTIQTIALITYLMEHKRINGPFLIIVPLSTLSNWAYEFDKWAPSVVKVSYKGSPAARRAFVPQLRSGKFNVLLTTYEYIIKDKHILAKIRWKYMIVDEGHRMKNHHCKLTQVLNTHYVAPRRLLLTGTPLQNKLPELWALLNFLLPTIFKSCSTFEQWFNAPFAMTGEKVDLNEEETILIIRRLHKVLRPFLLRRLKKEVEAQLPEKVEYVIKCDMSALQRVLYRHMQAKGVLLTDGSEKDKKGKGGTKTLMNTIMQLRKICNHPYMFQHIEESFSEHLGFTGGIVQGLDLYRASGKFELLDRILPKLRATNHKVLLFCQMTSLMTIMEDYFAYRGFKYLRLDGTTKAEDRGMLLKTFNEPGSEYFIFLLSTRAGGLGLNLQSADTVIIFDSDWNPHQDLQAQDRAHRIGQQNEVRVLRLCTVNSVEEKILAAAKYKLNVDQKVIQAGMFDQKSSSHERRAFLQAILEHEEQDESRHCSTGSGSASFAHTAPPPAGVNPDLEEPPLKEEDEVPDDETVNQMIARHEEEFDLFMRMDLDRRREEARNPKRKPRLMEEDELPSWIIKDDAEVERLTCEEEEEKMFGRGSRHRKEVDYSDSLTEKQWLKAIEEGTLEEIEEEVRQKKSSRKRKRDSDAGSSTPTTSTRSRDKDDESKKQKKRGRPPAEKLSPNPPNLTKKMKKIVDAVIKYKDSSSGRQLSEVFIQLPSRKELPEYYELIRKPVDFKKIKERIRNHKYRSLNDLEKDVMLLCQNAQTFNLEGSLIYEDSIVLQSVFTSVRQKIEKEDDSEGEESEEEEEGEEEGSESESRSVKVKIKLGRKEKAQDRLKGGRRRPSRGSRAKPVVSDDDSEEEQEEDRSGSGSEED

[6] = biological target: Histone acetyltransferase p300 (Homo sapiens, UniProt Q09472); test: Binding affinity to human EP300 (A1040 to G1161 residues) expressed in bacterial expression system by BROMOScan assay
[7] = AUC in Balb/c mouse at 25 mg/kg, po by LC-MS/MS analysis; assay type: ADME, organism-based; conditions: in vivo
In short: (§1)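 Balb/c mice dosed iv at 5.0 mg/kg or po at 25 mg/kg, compound in vehicle of 20% (v/v) PCP and 70% (v/v) PBS. Serial blood samples taken at 0, 5, 15, 30 min and 1, 2, 4, 6, 8, 24 h. Plasma obtained by centrifugation and stored at −80 °C. Analysis by LC-MS/MS, positive-ion MRM. Parameters from noncompartmental analysis.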

[8] = Oral bioavailability in Balb/c mouse at 25 mg/kg by LC-MS/MS analysis; assay type: ADME, organism-based; conditions: in vivo; in short: as §1
[9] = Plasma concentration in SCID mouse xenografted with human MDA-MB-231 cells at 50 mg/kg administered via oral gavage measured after 6 hrs; assay type: ADME, organism-based
In short: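 SCID mice carrying MDA-MB-231 tumors dosed orally at 50 mg/kg. Plasma drug level determined by LC-MS/MS (positive-ion MRM, C18 column, formic acid/acetonitrile gradient). Value is the mean from two mice per time point.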

[10] = Plasma concentration in SCID mouse xenografted with human MDA-MB-231 cells at 50 mg/kg administered via oral gavage measured after 1 hr; assay type: ADME, organism-based
In short: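 Limited PK in SCID mice bearing MDA-MB-231 tumors, 50 mg/kg given by oral gavage. Plasma and tumor tissue drug levels measured at two time points per compound. Values are the mean of two mice/tumors per time point.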

MDA-MB-231 = test: Antitumor activity against human MDA-MB-231 cells xenografted in SCID mouse assessed as tumor growth inhibition at 25 mg/kg administered via oral gavage measured on day 44; assay type: functional; conditions: MDA-MB-231, po, 1056 h, read-out: TGI
In short: (§2)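 SCID mice were implanted subcutaneously on the dorsal side with 5 × 10⁶ MDA-MB-231 or RS4;11 cells in 50% Matrigel, one tumor per mouse. At ca. 100 mm3, mice were randomized to treatment or vehicle groups and dosed by oral gavage. Tumor volume = L × W²/2. Body weight change tracked. p values by two-tailed unpaired t-test.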

Mus musculus = test: Toxicity in SCID mouse xenografted with human RS4:11 cells assessed as change in body weight at 10 to 50 mg/kg administered via oral gavage measured 2 to 3 times per week during compound dosing and measured weekly post treatment; assay type: organism-based; conditions: in vivo
In short: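 Xenografts raised by subcutaneous dorsal injection of 5 × 10⁶ cells in 50% Matrigel into SCID mice, one tumor per mouse. Mice randomized to treatment or vehicle groups at about 100 mm3 tumor volume. Compounds given by oral gavage at the indicated dose-schedules, with percentage body-weight change tracked alongside tumor volume (L × W²/2).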

[11] = biological target: Bromodomain and WD repeat-containing protein 1 (Homo sapiens, UniProt Q9NSI6); test: Binding affinity to human WDR9 bromodomain 2 (A1310 to E1430 residues) expressed in bacterial expression system by BROMOscan assay
Chain of Bromodomain and WD repeat-containing protein 1 (Q9NSI6 whole entry, the tested form may be a part): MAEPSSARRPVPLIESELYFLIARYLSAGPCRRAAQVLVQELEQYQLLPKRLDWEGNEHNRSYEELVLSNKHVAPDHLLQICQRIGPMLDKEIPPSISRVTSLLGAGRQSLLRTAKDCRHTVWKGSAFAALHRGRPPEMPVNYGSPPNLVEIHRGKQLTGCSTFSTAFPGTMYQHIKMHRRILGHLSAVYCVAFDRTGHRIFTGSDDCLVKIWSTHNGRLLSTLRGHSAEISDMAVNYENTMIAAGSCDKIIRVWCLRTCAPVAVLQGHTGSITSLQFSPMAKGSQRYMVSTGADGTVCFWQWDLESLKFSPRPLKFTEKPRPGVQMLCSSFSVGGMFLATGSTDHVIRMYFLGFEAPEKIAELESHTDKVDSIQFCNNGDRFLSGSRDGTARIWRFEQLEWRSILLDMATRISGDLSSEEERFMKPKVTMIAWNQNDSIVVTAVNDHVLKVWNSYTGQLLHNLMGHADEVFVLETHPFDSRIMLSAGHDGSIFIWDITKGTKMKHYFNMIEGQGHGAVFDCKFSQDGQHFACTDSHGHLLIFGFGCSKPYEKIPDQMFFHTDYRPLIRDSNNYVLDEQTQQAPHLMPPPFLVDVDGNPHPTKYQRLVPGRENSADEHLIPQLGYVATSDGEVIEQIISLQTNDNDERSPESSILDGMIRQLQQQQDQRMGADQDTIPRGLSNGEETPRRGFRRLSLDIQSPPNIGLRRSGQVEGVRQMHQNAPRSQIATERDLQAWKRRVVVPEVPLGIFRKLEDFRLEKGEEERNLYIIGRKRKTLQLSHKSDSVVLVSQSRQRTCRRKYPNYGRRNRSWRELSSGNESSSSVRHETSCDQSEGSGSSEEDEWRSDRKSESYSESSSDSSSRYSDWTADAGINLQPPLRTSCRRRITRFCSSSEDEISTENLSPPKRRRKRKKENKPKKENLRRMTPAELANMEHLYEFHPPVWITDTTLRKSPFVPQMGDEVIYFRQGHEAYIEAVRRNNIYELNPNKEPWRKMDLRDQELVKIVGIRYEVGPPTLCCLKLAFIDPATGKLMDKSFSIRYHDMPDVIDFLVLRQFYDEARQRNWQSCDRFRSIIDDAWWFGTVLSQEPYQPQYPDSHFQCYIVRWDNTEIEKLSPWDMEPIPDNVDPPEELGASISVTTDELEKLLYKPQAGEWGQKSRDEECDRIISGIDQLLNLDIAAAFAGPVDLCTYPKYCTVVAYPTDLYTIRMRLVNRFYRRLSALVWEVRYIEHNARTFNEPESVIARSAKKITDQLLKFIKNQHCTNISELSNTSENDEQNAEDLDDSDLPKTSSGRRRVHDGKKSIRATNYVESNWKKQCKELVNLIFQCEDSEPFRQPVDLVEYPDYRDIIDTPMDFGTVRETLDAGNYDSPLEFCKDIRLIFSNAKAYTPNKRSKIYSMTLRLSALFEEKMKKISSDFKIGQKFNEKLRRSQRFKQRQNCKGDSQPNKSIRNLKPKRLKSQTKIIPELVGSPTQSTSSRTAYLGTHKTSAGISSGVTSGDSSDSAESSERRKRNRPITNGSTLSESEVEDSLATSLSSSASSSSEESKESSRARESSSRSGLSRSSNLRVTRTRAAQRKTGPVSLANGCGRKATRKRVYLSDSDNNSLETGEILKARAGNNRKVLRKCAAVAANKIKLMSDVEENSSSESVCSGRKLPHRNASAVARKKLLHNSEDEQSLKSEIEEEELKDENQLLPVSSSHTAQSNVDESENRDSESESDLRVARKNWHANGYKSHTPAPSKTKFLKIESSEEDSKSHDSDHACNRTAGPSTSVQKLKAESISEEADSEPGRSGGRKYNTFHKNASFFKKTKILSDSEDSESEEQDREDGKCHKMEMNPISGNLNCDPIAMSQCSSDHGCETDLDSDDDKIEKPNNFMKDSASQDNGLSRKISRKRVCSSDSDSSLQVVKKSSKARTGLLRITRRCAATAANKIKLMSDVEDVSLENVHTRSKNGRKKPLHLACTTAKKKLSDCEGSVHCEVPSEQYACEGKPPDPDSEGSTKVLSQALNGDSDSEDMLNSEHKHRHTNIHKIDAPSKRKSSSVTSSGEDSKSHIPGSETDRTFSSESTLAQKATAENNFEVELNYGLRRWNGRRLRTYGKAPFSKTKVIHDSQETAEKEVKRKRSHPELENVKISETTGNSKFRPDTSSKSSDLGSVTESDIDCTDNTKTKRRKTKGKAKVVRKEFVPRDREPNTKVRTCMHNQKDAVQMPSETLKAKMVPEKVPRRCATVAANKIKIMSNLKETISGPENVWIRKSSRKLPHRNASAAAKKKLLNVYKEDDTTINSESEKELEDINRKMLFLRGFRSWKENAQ

Homo sapiens [12] = species: Homo sapiens; test: Selectivity index, ratio of Kd for human CECR2 (P423 to D543 residues) to Kd for human BRD3 bromodomain 2 (G306 to P416 residues)
Homo sapiens [13] = species: Homo sapiens; test: Selectivity index, ratio of Kd for human CREBBP (R1081 to G1197 residues) to Kd for human BRD4 bromodomain 1 (N44 to E168 residues)
Homo sapiens [14] = species: Homo sapiens; test: Selectivity index, ratio of Kd for human CECR2 (P423 to D543 residues) to Kd for human BRD4 bromodomain 2 (K333 to E460 residues)
Peregrin = Peregrin (Homo sapiens, UniProt P55201); test: Binding affinity to human BRPF1 (E627 to G740 residues) expressed in bacterial expression system by BROMOScan assay
[15] = biological target: Transcription intermediary factor 1-alpha (Homo sapiens, UniProt O15164); test: Binding affinity to human TRIM24 (P790 to P977 residues) expressed in bacterial expression system by BROMOScan assay
Homo sapiens [16] = species: Homo sapiens; test: Selectivity index, ratio of Kd for human EP300 (A1040 to G1161 residues) to Kd for human BRDT bromodomain 1 (N21 to E137 residues)
Homo sapiens [17] = species: Homo sapiens; test: Selectivity index, ratio of Kd for human EP300 (A1040 to G1161 residues) to Kd for human BRD2 bromodomain 2 (E348 to D455 residues)
[18] = biological target: Serine/threonine-protein kinase PLK4 (Homo sapiens, UniProt O00444); test: Inhibition of human PLK4 using casein as substrate in presence of [gamma-33P]-ATP
Chain of Serine/threonine-protein kinase PLK4 (O00444 whole entry, the tested form may be a part): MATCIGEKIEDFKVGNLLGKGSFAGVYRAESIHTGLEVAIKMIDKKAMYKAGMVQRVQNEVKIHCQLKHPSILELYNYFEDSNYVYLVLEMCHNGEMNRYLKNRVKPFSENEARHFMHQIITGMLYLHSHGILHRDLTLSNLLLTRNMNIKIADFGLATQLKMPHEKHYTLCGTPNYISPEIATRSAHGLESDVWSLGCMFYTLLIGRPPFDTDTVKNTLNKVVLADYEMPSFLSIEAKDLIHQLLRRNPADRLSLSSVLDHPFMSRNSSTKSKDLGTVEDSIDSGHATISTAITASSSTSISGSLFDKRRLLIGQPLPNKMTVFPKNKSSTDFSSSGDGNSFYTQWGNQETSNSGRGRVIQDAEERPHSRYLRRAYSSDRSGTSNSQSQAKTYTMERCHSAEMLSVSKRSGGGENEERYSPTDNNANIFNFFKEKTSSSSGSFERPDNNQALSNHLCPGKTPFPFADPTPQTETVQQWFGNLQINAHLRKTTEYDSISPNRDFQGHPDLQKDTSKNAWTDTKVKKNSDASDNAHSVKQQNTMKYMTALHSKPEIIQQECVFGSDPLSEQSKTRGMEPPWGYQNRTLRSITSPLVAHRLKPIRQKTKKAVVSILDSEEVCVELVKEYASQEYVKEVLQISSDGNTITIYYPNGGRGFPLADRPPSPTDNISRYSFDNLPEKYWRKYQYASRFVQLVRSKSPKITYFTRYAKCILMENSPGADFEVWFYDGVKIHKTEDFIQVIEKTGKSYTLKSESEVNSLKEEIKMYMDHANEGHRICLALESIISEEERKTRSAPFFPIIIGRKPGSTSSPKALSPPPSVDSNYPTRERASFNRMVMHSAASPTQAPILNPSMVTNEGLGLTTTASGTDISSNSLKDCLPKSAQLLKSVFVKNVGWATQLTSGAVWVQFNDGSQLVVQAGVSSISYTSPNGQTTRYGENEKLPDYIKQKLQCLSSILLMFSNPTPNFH

Homo sapiens [19] = species: Homo sapiens; test: Selectivity index, ratio of Kd for human CECR2 (P423 to D543 residues) to Kd for human BRDT bromodomain 1 (N21 to E137 residues)
RS4-11 = test: Antitumor activity against human RS4:11 cells xenografted in SCID mouse assessed as tumor growth inhibition at 25 mg/kg administered via oral gavage measured on day 35; assay type: functional; conditions: RS4-11, po, 840 h, read-out: TGI; in short: as §2

For `COc1cc2c(cc1-c1c(C)noc1C)[nH]c1nc(C)nc(Nc3cc(C4CC4)nn3C)c12`, the Selectivity Index (Homo sapiens [1]) was > 50, the Kd [2] was > 5 µM and the Kd [3] was 0.002 µM. The Kd [4] was > 5 µM, the Kd [5] was > 5 µM and the Kd [6] was 0.11 µM. For the same compound, the AUC [7] was 32.2 µM·h, the bioavailability [8] was 71.3% and the concentration at 6 h [9] was 7360 ng/mL. For the same compound, the concentration at 1 h [10] was 12600 ng/mL, the inhibition in vivo at 25 mg/kg (MDA-MB-231) was 67.6% and the Activity (Mus musculus) was “Non-Toxic”. The Kd [11] was > 5 µM, the Selectivity Index (Homo sapiens [12]) was > 50 and the Selectivity Index (Homo sapiens [13]) was > 20. For the same compound, the Selectivity Index (Homo sapiens [14]) was > 50, the Kd (Peregrin) was > 4 µM and the Kd [15] was > 4 µM. The Selectivity Index (Homo sapiens [16]) was > 50, the Selectivity Index (Homo sapiens [17]) was > 50 and the IC50 [18] was 3.9 µM. The Selectivity Index (Homo sapiens [19]) was > 50 and the inhibition in vivo at 25 mg/kg (RS4-11) was 49.3%.
